Source: ChEMBL document CHEMBL1125205, “Phosphorus-containing inhibitors of HMG-CoA reductase. 2. Synthesis and biological activities of a series of substituted pyridines containing a hydroxyphosphinyl moiety” (J Med Chem, 1991)

Legend:
Rattus norvegicus [1] = organism: Rattus norvegicus; assay: The compound was tested for inhibition of Cholesterol synthesis from [14C]- Acetate in hepatocytes of rats.; format: functional; conditions: Hepatocyte, read-out: I 50
How it was run: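 Rat hepatocytes were freshly isolated by collagenase perfusion, 70-90% viable. Cells were suspended at 5 × 10^6 per 2.0 mL in Tris pH 7.4 incubation medium with cofactors; DMSO was ≤1.0% final. Incubation was with [14C]acetate (2 µCi/mL) for 2.0 h at 37 °C. Lipids were extracted by Bligh-Dyer and the percent of label in the cholesterol peak was compared with controls. I50 from composite curves of two or more studies.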

Rattus norvegicus [2] = assay: The compound was tested in vivo for inhibition of Cholesterol Biosynthesis from [14C]- acetate in rat after peroral administration.; format: functional; conditions: po
Homo sapiens = organism: Homo sapiens; assay: The compound was tested for inhibition of Cholesterol synthesis from [14C]- Acetate in human skin fibroblasts; format: functional; conditions: read-out: I 50
How it was run: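 Human skin fibroblasts (passage 7-27) were plated at 5 × 10^5 cells/well and cultured 18 h. Sterol synthesis was induced by 24 h in serum-free MEM with 1.0% fatty acid-free BSA. Cells were preincubated with compound for 30 min (DMSO ≤1.0%), then given sodium [1-14C]acetate at 2.0 µCi/mL for 4 h. Label in the extracted cholesterol peak was compared with controls. I50 from composite curves of ≥2 experiments.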

[3] = molecular target: T1, 3-hydroxy-3-methylglutaryl-coenzyme A reductase (Rattus norvegicus, UniProt P51639); assay: In vitro for inhibition of rat HMG-CoA reductase.; conditions: read-out: I50
T1 sequence (P51639 whole entry): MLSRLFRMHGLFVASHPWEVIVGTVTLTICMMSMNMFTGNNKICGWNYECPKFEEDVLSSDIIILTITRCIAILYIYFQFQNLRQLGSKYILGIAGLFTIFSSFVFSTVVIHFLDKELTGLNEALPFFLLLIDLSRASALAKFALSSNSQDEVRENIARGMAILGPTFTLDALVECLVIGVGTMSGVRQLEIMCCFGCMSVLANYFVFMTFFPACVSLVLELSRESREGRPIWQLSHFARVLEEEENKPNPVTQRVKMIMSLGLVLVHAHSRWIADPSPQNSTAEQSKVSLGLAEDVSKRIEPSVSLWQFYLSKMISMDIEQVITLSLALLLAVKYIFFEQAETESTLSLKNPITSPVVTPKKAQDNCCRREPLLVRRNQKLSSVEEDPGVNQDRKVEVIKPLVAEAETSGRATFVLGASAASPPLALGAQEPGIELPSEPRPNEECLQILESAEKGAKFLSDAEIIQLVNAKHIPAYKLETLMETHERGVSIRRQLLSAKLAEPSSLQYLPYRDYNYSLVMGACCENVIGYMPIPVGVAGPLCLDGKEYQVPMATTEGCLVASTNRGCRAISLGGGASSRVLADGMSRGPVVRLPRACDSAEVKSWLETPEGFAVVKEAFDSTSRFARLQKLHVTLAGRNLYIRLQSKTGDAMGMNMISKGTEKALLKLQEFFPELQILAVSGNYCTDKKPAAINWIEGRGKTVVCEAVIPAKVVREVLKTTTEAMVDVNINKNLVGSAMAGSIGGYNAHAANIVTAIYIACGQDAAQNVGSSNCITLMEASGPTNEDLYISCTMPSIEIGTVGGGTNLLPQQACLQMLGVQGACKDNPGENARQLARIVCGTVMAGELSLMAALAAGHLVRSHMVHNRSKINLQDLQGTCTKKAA
How it was run: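 Enzyme source: hepatic microsomes from cholestyramine-fed Sprague-Dawley rats. Final assay conditions: 0.04 M potassium phosphate pH 7.2, KCl, sucrose, EDTA, 10 mM DTT, 1% DMSO, 50-200 µg microsomal protein. Microsomes were preincubated with 2.7 mM NADPH for 15 min at 37 °C, then with compound for 15 min. 100 µM 14C-[D,L]-HMG-CoA was then added for 20 min at 37 °C. Read-out: 14C-mevalonate, corrected by 3H-mevalonate recovery. I50 taken from composite dose-response regressions, 2-5 experiments.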

[4] = It is the ratio of I50 fibroblasts to that of I50 hepatocytes.; format: functional, Hepatocyte
How it was run: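 Selectivity is the ratio of I50 in human skin fibroblasts to I50 in freshly isolated rat hepatocytes. Each I50 came from [14C]acetate incorporation into cholesterol, measured as percent inhibition versus controls from composite dose-response data.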

Rattus norvegicus [5] = assay: The compound was tested in vivo for inhibition of Cholesterol Biosynthesis from [14C]- acetate in rat after intravenous administration.; format: functional
How it was run: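 Male Sprague-Dawley rats (200-300 g) were kept on a reverse light cycle. Salt forms were given iv into the tail vein in saline, 5 min before ip sodium [1-14C]acetate (25 µCi/100 g), dosed 2 h before mid-dark. Blood was taken 2 h after mid-dark. Read-out: 14C nonsaponifiable plasma lipid per mL versus controls, 4-5 rats/group. ED50 from log dose regressions, mean of ≥2 experiments.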

Row | SMILES | IC50 [3] | IC50 (Rattus norvegicus [1]) | ED50 (Rattus norvegicus [2]) | IC50 (Homo sapiens) | Selectivity [4] | ED50 (Rattus norvegicus [5])
1 | CC(C)c1nc(-c2ccccc2)cc(-c2ccc(F)cc2)c1C#CP(=O)([O-])C[C@H](O)CC(=O)[O-].[Li+].[Li+] | 62 nM | 197 nM | 3.9 mg/kg | 9300 nM | 47 | 0.47 mg/kg
2 | CC(C)c1nc(-c2ccccc2)cc(-c2ccc(F)cc2)c1/C=C/P(=O)([O-])C[C@H](O)CC(=O)[O-].[Li+].[Li+] | 1.9 nM | 77 nM | 21.4 mg/kg | 2000 nM | 26 | 0.22 mg/kg
3 | Cc1c(-c2ccccc2)nc(C(C)C)c(/C=C/P(=O)([O-])C[C@H](O)CC(=O)[O-])c1-c1ccc(F)cc1.[Na+].[Na+] | 1.2 nM | 260 nM | 0.46 mg/kg | 2000 nM | 7.7 | 0.1 mg/kg
4 | CC(C)c1nc(C(C)(C)C)cc(-c2ccc(F)cc2)c1C#CP(=O)([O-])C[C@H](O)CC(=O)[O-].[Na+].[Na+] | 6.1 nM | 556 nM | 3.5 mg/kg | 2400 nM | 4.3 | 0.7 mg/kg

Further lines, with some results ahead:

Row | IC50 [3] | SMILES | IC50 (Rattus norvegicus [1]) | ED50 (Rattus norvegicus [2]) | IC50 (Homo sapiens) | Selectivity [4] | ED50 (Rattus norvegicus [5])
5 | 0.55 nM | CCc1c(-c2ccccc2)nc(C(C)C)c(/C=C/P(=O)([O-])C[C@H](O)CC(=O)[O-])c1-c1ccc(F)cc1.[Na+].[Na+] | 241 nM | > 10 mg/kg | 4700 nM | 19.5 | 0.2 mg/kg
6 | 4.5 nM | Cc1c(-c2ccccc2)nc(C(C)C)c(C#CP(=O)([O-])C[C@H](O)CC(=O)[O-])c1-c1ccc(F)cc1.[Li+].[Li+] | 81 nM | 3.1 mg/kg | 11300 nM | 140 | 0.13 mg/kg
